# S100A4 inh HTS = inhibitors of human S100A4 binding to myosin IIA peptide; AID 652163; P26447; 0.14% of 360,000 active; inhibition, % at 10.7 µM; S100A4/TAMRA-MyoIIA peptide fluorescence polarization;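 active = mean inhibition of at least 70% across replicates, with every replicate also reaching that level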
# Target sequence (P26447 whole entry, looked up): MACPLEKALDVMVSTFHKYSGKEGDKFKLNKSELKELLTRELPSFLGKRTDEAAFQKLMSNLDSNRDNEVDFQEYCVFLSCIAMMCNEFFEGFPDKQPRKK
#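 Material: S100A4 monomer protein / Buffer or medium: 50 mM HEPES pH 7.2, 10 mM CaCl2, 100 mM KCl / Times: 5 min incubation before reading / Benchmarks: neutral control DMSO, positive control TFP / Reagent: labelled myosin peptide probe, 5 nM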
# PGC1a acetyl inh = PGC1a acetylation modulation, inhibitor mode; U2OS PGC1a acetylation, AlphaScreen anti-acetyl-lysine; with virally co-expressed GCN5 acetyltransferase; inhibition, % at 15.6 µM; 0.17% of 350,000 active; AID 651687;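 active = every replicate shows inhibition of at least 40%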;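 also: 0% = neutral control wells and 100% = positive control wells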
# Statin myotox sup = suppressors of simvastatin-induced myotoxicity in C2C12 myotubes; rescue of ATP level, % at 7.49 µM; ATP luminescence, 48 h; scaled: DMSO 0, geranylgeraniol control 100; 0.78% of 330,000 active;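 active = mean ATP rescue above about 67%, or every replicate alone reaching that limit, limit read from the data, passing the limit was not always enough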;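 also: myotubes were challenged with 10 µM simvastatin during compound exposure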
# ERAP1 inh = inhibitors of human ERAP1 aminopeptidase. Q9NZ08. 0.15% of 340,000 active. recombinant ERAP1, Leu-AMC fluorescence, 60 min. inhibition, % at 10.7 µM;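 active = mean replicate inhibition of at least 30%, or all replicates individually reaching that 30% level; inactive = mean below 30% and not every replicate reaching it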;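 also: 0% = neutral control wells and 100% = L-leucinethiol positive control wells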
# Rtt109 Vps75 = blocks Candida albicans Rtt109/Vps75 acetyltransferase activity; purified Rtt109/Vps75, ThioGlo CoA-SH fluorescence, 4 h; inhibition, % at 34.9 µM; 0.16% of 330,000 active;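 active = inhibition of at least 50% in every replicate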
# Target sequence (Q5AAJ8 whole entry, looked up): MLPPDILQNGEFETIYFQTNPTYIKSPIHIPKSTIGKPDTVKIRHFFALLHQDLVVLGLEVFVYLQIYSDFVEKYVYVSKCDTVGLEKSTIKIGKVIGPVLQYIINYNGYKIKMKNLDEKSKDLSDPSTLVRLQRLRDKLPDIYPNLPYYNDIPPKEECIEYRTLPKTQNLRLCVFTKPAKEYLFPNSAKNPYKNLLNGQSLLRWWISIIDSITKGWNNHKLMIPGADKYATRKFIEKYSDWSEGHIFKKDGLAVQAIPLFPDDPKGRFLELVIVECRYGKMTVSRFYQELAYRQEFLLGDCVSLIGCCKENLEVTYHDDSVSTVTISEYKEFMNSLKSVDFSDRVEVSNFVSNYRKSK
# Active calls of the source: *; i = inactive; nt = no result shown. The list is not random: actives were taken first. Their share in the collection is about 0.98%.
SMILES,S100A4 inh HTS,PGC1a acetyl inh,Statin myotox sup,ERAP1 inh,Rtt109 Vps75
COc1cccc(CN(C)C[C@@H]2OCc3ccccc3-c3c(n(C)c4ccccc34)C(=O)N([C@H](C)CO)C[C@H]2C)c1,-7.9,-16.5,nt,0.2,nt
O=C(NCc1ccccc1Cl)c1cc(=O)[nH]c2ccccc12,-4.9,nt,3.8,48.3*,4.4
Cc1cc(C)cc(NC(=O)Cn2nnc(C(=O)NCc3ccc(F)cc3)c2N)c1,0.7,-10.6,119.6*,-1.5,18.9
Cn1c(CCN2CCCCC2)nc2cc(NC(=O)Nc3ccccc3)ccc21,nt,3.0,116.3*,nt,8.2
C[C@H]1CN([C@@H](C)CO)C(=O)Cc2cc(NC(=O)CCCCCC(=O)Nc3ccccc3N)ccc2O[C@@H]1CN(C)Cc1ccc(Cl)c(Cl)c1,-0.5,2.5,124.0*,-0.4,nt
CC[n+]1c(C)sc2c(C)cc(C)cc21,-0.9,-3.4,nt,21.1,114.1*
S=C1N(c2ccccc2)C(c2ccccc2)N2CCCN12 (stereo not drawn),nt,-1.8,132.0*,nt,19.7
C[C@@H]1CN([C@@H](C)CO)C(=O)c2cc(/C=C/c3ccccc3)cnc2O[C@@H]1CN(C)C(=O)c1cnccn1,2.0,5.4,1.7,0.1,nt
C[C@H](NC(=O)C[C@H]1C=C[C@H](NC(=O)Cc2ccccn2)[C@@H](CO)O1)c1ccccc1,1.9,-8.0,0.4,1.1,nt
CC(=O)c1c(C)[nH]c(C(=O)CSc2nnc(C3CCCCC3)n2N)c1C,nt,-14.5,122.3*,nt,5.7
Cc1ccc(CN(C(=O)c2ccco2)C(C(=O)NC2CCCC2)c2cccnc2)cc1 (stereo not drawn),2.1,-3.8,2.5,-0.7,-2.3
CCCCCC(=O)NC(=S)Nc1cccc(C(C)=O)c1,-1.9,-1.8,-6.6,-2.1,nt
O=C(c1cc2cc(Cl)cc(Cl)c2oc1=O)N1CCOCC1,nt,5.9,115.3*,nt,-16.1
C=C(C)C(=O)OCCCCCCOc1ccc(C(=O)O)cc1,nt,-12.1,97.0*,nt,0.2
COC(=O)c1ccc(CSc2nnc(Nc3ccc(C)cc3)s2)o1,nt,-4.5,95.1*,nt,1.0
CCN(C(=S)NCc1ccccc1)c1cccc2ccccc12,-8.7,0.8,2.7,-1.3,3.3
C[C@H]1CCCCO[C@H](CN(C)C(=O)C2CCCCC2)[C@@H](C)CN([C@@H](C)CO)C(=O)c2cc(NS(=O)(=O)c3ccc(F)cc3)ccc2O1,9.6,-2.2,nt,2.2,nt
O=C(O)CN1C2=NCCCN2c2ccccc21,2.2,2.3,nt,1.2,2.7
COc1ccc(/C=C(\NC(=O)c2ccccc2)C(=O)OC[C@@H]2CCC[N+]3(C)CCCCC23)cc1OC (stereo partly drawn),-6.6,nt,5.1,39.4*,-4.8
COc1ccc(NC(=O)Nc2ccc3c(c2)C(=O)N([C@@H](C)CO)C[C@@H](C)[C@@H](CN(C)Cc2ccccc2)O3)cc1,-7.6,3.0,-9.8,-0.8,nt
COc1ccc(CCC(=O)NC2CCCc3ccccc32)cc1OC (stereo not drawn),-1.4,3.5,10.4,31.7*,7.3
CCCCCCCCC(NC(=O)c1ccc(C#N)cc1)C(=O)NCCC (stereo not drawn),2.2,-5.9,159.4*,1.5,-6.6
C[C@H]1CN([C@@H](C)CO)C(=O)c2cc(NC(=O)Cc3cn(C)c4ccccc34)ccc2O[C@@H]1CN(C)Cc1ccc(-c2ccccc2)cc1,-13.4,-0.1,45.8,1.0,nt
O=S(=O)(Nc1cccc(-c2cn3c(n2)SCC3)c1)c1ccccc1,-5.5,5.6,3.2,45.7*,13.9
COc1ccccc1N(CC(=O)NC(C)(C)C)C(=O)Cn1nnc(-c2ccc(C)o2)n1,nt,-10.7,10.8,nt,4.9
SMILES,S100A4 inh HTS,PGC1a acetyl inh,Statin myotox sup,ERAP1 inh,Rtt109 Vps75
CCC(=O)NCCn1c(C)cc2ccccc21,nt,1.8,-11.2,nt,-3.3
CCOC(=O)C1CCN(S(=O)(=O)c2ccccc2[N+](=O)[O-])CC1,-3.3,-3.3,1.2,0.8,nt
COc1ccc(C(N)CCc2ccc(C)o2)cc1 (stereo not drawn),nt,-2.3,136.9*,nt,-8.9
CCC1(C)C2(C#N)C(N)=NC(OC)(OC)C12C#N (stereo not drawn),nt,4.4,72.2*,nt,0.7
CC1CCN(C(=O)c2ccc3c(c2NCCO)C(=O)c2ccccc2C3=O)CC1,nt,-19.3,nt,nt,-3.5
CCCS(=O)(=O)N1CCCC(C(=O)NCCCOC(C)C)C1 (stereo not drawn),nt,63.9*,nt,nt,6.7
C[C@H](CO)N1C[C@H](C)[C@H](CN(C)C(=O)Nc2cc(F)ccc2F)Oc2ncc(-c3cccc(F)c3)cc2C1=O,-14.0,-5.2,-1.4,-0.1,nt
CC(C)NC(=O)N(C)C[C@@H]1Oc2ccc(NC(=O)Cc3ccccc3)cc2CC(=O)N([C@@H](C)CO)C[C@H]1C,-0.7,0.5,-3.9,3.6,nt
COn1c(-c2ccccc2)nc2c1CCc1c-2no[n+]1[O-],nt,5.9,88.9*,nt,2.2
CC1=C(C(=O)NCc2ccccc2)C(c2cccs2)NC(=S)N1 (stereo not drawn),-4.7,0.6,98.1*,-1.8,-5.5
Cc1cccc(C)c1-n1c(C)cc(/C=N\Nc2ccc([N+](=O)[O-])cn2)c1C,nt,8.3,163.3*,nt,-1.5
CC(=O)N(C)C[C@@H]1Oc2cc(C3=CCCCC3)ccc2S(=O)(=O)N([C@@H](C)CO)C[C@H]1C,nt,-6.8,-21.1,nt,nt
COc1cccc(CN2CCC(CO)(CC3CCCCO3)CC2)c1 (stereo not drawn),4.2,99.9*,8.8,-4.6,-7.6
Cc1cnc(C(=O)OCC(=O)c2ccccc2)cn1,94.1*,nt,-3.8,2.9,8.1
c1ccc(Sc2ccccn2)cc1,6.6,75.8*,nt,4.4,nt
CN(C(=O)c1ccc(NC(=O)Cc2ccc(NC(=O)C3CCN(C(=O)CCc4ccccc4)CC3)cc2)cc1)C1CC1,0.9,-7.0,160.1*,-1.0,12.8
Cc1cc(C(C)(C)CC(C)(C)C)ccc1OCCOCC[N+](C)(C)Cc1ccccc1,3.4,-35.1,-34.6,21.6,56.0*
COc1ccc2c3c([nH]c2c1)[C@H](CO)N(Cc1ccccc1F)CC31CCN(C(=O)C2CCC2)CC1,-2.4,nt,nt,-0.4,nt
Cc1cc(C)c(-n2nnnc2SCC(=O)c2cccs2)c(C)c1,0.1,-4.1,-12.4,-4.4,60.2*
O=C(NCC1(c2ccccc2)CCCC1)c1ccc(Br)cc1,nt,nt,nt,nt,0.8
O=C(Nc1ccccc1F)N[C@H]1CC[C@H](CCNC(=O)C2CCCCC2)O[C@H]1CO,87.4*,-17.4,-0.6,-2.5,nt
Cc1noc(C)c1NC(=O)N(C)C[C@@H]1Oc2ccc(NS(=O)(=O)c3ccc(F)cc3)cc2CC(=O)N([C@@H](C)CO)C[C@@H]1C,-8.2,1.9,-14.3,-0.3,nt
C[C@H](CO)N1C[C@H](C)[C@H](CN(C)Cc2ccc(C(=O)O)cc2)Oc2ncc(C#CCN(C)C)cc2C1=O,5.0,4.6,11.0,1.6,nt
CCN(c1ccc(OC)cc1)S(=O)(=O)c1nnc(NC(=O)COc2ccc(F)cc2)s1,5.5,-1.7,-4.2,-0.5,-20.8
c1ccc2c(c1)CNC1(CCCCC1)C2,nt,-2.5,107.2*,nt,8.9

# High-throughput results as filed in PubChem BioAssay.
